Screening results as filed in PubChem.
Shown are actives, neighbours in structure and some others; about 3.3% of the full set was active somewhere.
UHRF1 MBD2 ctr = UHRF1 methyl-DNA binding inhibition; Q96T88; UHRF1 binding to methylated oligo, TR-FRET; inhibition, % at 4.4 µM; hit rate 0.75% among 370,000; AID 687016;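 further: UHRF1 SRA domain binding a hemimethylated CpG hairpin DNA probe; 0% = median of test compound wells and 100% = reference inhibitor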
PRMT1 FP inh = inhibitors of human PRMT1; AID 652257; Q99873; recombinant PRMT1, activity-based probe fluorescence polarization; inhibition, % at 2.79 µM; hit rate 1.3% among 370,000;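 active means inhibition above about 21% made by adding two undisclosed values, limit read from the data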
MBD2 DNA inh = blocks human MBD2 binding to methylated DNA. Q9UBB5. TR-FRET, MBD2 binding to methylated oligonucleotide. inhibition, % at 4.4 µM. hit rate 0.31% among 370,000; in the data active means inhibition above about 13%
SIAE inh = blocks human sialic acid acetylesterase | Q9HAT2 | SIAE FP-Rh probe binding, fluorescence polarization | inhibition, % at 9.66 µM | hit rate 0.69% among 370,000 | AID 1053197;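 active means inhibition above a cutoff: mean of compounds within the control limits plus 3 SD of those, cut at about 17% in these data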;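 further: 0% = plate median of compound wells and 100% = probe without SIAE protein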
TDP2 inh = TDP2 (human) inhibition, absorbance primary screen. O95551. recombinant TDP2, T5PNP hydrolysis, p-nitrophenol absorbance 415 nm. inhibition, % at 12.8 µM. hit rate 0.34% among 370,000. AID 720702;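 active means inhibition above the mean of all tested compounds plus 3 SD, set per campaign, cut at about 25% in these data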;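 further: 0% = DMSO with enzyme and 100% = buffer with substrate but no TDP2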
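Test system: Human TDP2 enzyme | Reagent: 5 mM T5PNP | Compound dosing: 12.8 µM single point, 1% DMSO | Incubation: Enzyme reaction with compound for 2 h at 37 °C | Technique: p-Nitrophenol epi absorbance | Read-out: % inhibition relative to enzyme-containing and enzyme-free wells | Benchmarks: High control without enzyme, low control DMSO plus TDP2 | Replicates: Singlicate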
LEDGF integ inh = blocks HIV-1 LEDGF/p75-dependent DNA integration; inhibition, % at 3.7 µM; AID 743269; TR-FRET IN-LEDGF/p75 DNA integration, Eu/Cy5; hit rate 0.64% among 370,000;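 active means inhibition above the screen-wide mean plus 3 SD, cut at about 13% in these data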;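 further: signal is the Cy5 over europium emission ratio at 671 and 618 nm; 0% = plate median of compound wells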
PRMT1 confirm = PRMT1 (human) inhibition, FP confirmation | shares compounds with PRMT1 FP inh | recombinant His-PRMT1, activity-based probe fluorescence polarization | inhibition, % at 2.79 µM | hit rate 42% among 3,300;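 active means mean inhibition across replicates above the hit cutoff derived for the earlier primary screen, cut at about 22% in these data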
UHRF1 ctr MBD2 = UHRF1 methyl-oligo binding inhibition as MBD2 counter-screen; shares compounds with MBD2 DNA inh; UHRF1 binding to methylated oligonucleotide, TR-FRET; inhibition, % at 4.4 µM; hit rate 25% among 1,000; AID 720530;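 further: UHRF1 SRA domain binding a labeled hemimethylated CpG hairpin DNA; 0% = vehicle only and 100% = reference inhibitor with vehicle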
MBD2 DBD conf = confirmation of human MBD2-DBD methylated oligonucleotide binding inhibitors | shares compounds with MBD2 DNA inh | TR-FRET MBD2-DBD binding to methylated oligonucleotide | inhibition, % at 4.4 µM | hit rate 26% among 1,000 | AID 720531; in the data active means inhibition above about 14%
TDP2 confirm = confirmation of human TDP2 inhibitors. shares compounds with TDP2 inh. recombinant human TDP2, absorbance read-out. inhibition, % at 12.8 µM. hit rate 22% among 1,100; in the data active means inhibition above about 25%;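 further: 0% = vehicle with enzyme and 100% = no enzyme buffer only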
Numbers without * were called inactive; . = no result given; + = active, no number. Unless noted, no stated cut-off is given here; in the data, active means inhibition above about 21%; inactive means the rest.

SMILES	UHRF1 MBD2 ctr	PRMT1 FP inh	MBD2 DNA inh	SIAE inh	TDP2 inh	LEDGF integ inh	PRMT1 confirm	TDP2 confirm	others
COC(=O)[C@]12C[C@H](CC(=O)N3CCN(C(=O)C4CC4)CC3)C(=O)N(Cc3ccc(Cl)cc3Cl)C1=C[C@H](C(C)(C)C)O[C@@H]2C	0.4	6.1	6.4	4.7	-5.0	3.1	.	.
Cc1cccc(NC(=O)Nc2nc3ncccn3c2-c2ccccc2)c1	-3.4	-1.0	-2.0	-2.2	5.7	-0.8	.	.
CCCCCCc1c[nH]c2ccc(O)c(-c3ccccc3)c12	-1.0	4.6	-5.0	8.9	-1.4	1.1	.	.
COc1cccc2c1C(=O)c1c(O)c3c(c(O)c1C2=O)C[C@](O)(C(C)=O)C[C@H]3O[C@@H]1C[C@@H](N)[C@@H](O)[C@@H](C)O1	93.0*	+	111.5*	56.5*	-3.9	2.1	149.2*	.	UHRF1 ctr MBD2=100.7*;MBD2 DBD conf=110.9*
O=c1[nH]c2c(s1)C(c1ccco1)C1C3CCC(C3)C1S2 (stereo not drawn)	3.0	39.2*	5.2	9.9	33.5*	7.3	19.5	7.5
O=C(O)c1cc([N+](=O)[O-])c(Sc2nc3ccccc3[nH]2)c([N+](=O)[O-])c1	3.3	10.8	-7.2	1.9	8.6	2.6	.	.
CNC(=O)c1c(NC(=O)c2ccc(S(=O)(=O)N3CCCC3)cc2)sc2c1CCN(C(C)C)C2	0.9	-7.3	-6.3	4.6	-1.8	1.0	.	.
COc1cc(O)c(C(CC(=O)N2CCCC(C)C2)c2ccccc2)c(OC)c1 (stereo not drawn)	13.1	-0.8	8.1	-1.7	-1.6	3.1	.	.
O=C1COc2ccc(C(=O)COC(=O)/C=C/c3ccc(Br)o3)cc2N1	45.6*	37.4*	18.8*	1.1	-1.4	24.1*	2.1	.	UHRF1 ctr MBD2=43.8*;MBD2 DBD conf=32.4*
NS(=O)(=O)c1ccc(-c2ccc(/C=C3\SC(=S)N(C4CCS(=O)(=O)C4)C3=O)o2)cc1 (stereo not drawn)	1.3	41.7*	1.8	2.7	29.3*	5.9	-8.2	-0.7
COC(=O)[C@]12C[C@H](CC(=O)NCC3CCCCC3)C(=O)N(CCc3ccc(OC)c(OC)c3)C1=C[C@H](COCc1ccccc1)O[C@@H]2C	0.0	-2.5	3.9	11.6	-6.9	5.2	.	.
O=C1NC(=S)S/C1=C\c1ccc(SCc2ccccc2)o1	82.4*	64.1*	28.6*	-10.0	15.8	43.0*	15.1	.	UHRF1 ctr MBD2=11.7;MBD2 DBD conf=9.7
CC(C)C(=O)Nc1ccc(C(=O)N/N=C/c2cc(Br)cc(Br)c2O)cc1	7.1	0.6	6.4	4.1	-12.3	0.3	.	.
Nc1nc2c(s1)CCc1ccccc1-2	-0.2	26.0*	-1.3	10.7	30.2*	-2.6	9.4	-2.4
CCCC(=O)NC1=C(Cl)C(=O)c2ccccc2C1=O	-9.3	95.0*	-14.3	-1.3	26.4*	3.8	93.6*	52.5*
COc1ccc(CN2C(=O)N3Cc4ccc(C)cc4C3CS2(=O)=O)cc1 (stereo not drawn)	-0.4	5.3	-1.4	-5.3	-11.3	4.3	.	.
CCOC(=O)C1=C(Cc2ccc(C)cc2)C(=O)c2ccccc2C1=O	-7.3	92.1*	-9.3	-4.4	30.8*	10.2	27.3*	26.8*
O=C(CCCN1C(=O)/C(=C\c2ccco2)SC1=S)Nc1ccc(O)cc1C(=O)O	93.1*	61.8*	27.2*	6.1	29.1*	63.1*	36.7*	-7.6	UHRF1 ctr MBD2=44.8*;MBD2 DBD conf=16.4*
